Activity calls are given as the source filed them. No cut-off for these calls is given here.
Assays:
[1] = tested on: Pseudomonas aeruginosa; assay: Antibacterial activity against pandrug-resistant Pseudomonas aeruginosa isolate 91433 in presence of <= 4 ug/ml of ciprofloxacin (reference value: 8 ug/ml); format: functional
[2] = tested on: Pseudomonas aeruginosa; assay: Antibacterial activity against Pseudomonas aeruginosa PAO1 assessed as fractional inhibitory concentration index after 18 hrs in presence of vancomycin by checkerboard method; format: functional
In short: (§1)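 Checkerboard combinations of the hybrid with each partner antibiotic were tested against P. aeruginosa PAO1. Interaction is expressed as the fractional inhibitory concentration (FIC) index: ≤0.5 means synergy, 1–2 no interaction, ≥4 antagonism.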

[3] = tested on: Pseudomonas aeruginosa; assay: Antibacterial activity against pandrug-resistant Pseudomonas aeruginosa isolate 101243 in presence of <= 4 ug/ml of ciprofloxacin (reference value: 8 ug/ml); format: functional
[4] = tested on: Pseudomonas aeruginosa; assay: Antibacterial activity against multidrug-resistant/tobramycin-susceptible Pseudomonas aeruginosa isolate 80621; format: functional
[5] = tested on: Pseudomonas aeruginosa; assay: Antibacterial activity against multidrug/extremely drug-resistant/colistin-susceptible Pseudomonas aeruginosa isolate 262-101856; format: functional
[6] = tested on: Pseudomonas aeruginosa; assay: Potentiation of moxifloxacin induced antibacterial activity against multidrug/extremely drug-resistant Pseudomonas aeruginosa isolate PA264-104354 assessed as moxifloxacin MIC at <= […] ug/ml (reference value: […] to […] ug/ml); format: functional
[7] = tested on: Pseudomonas aeruginosa; assay: Antibacterial activity against multidrug-resistant/tobramycin-susceptible Pseudomonas aeruginosa isolate 86067; format: functional
[8] = tested on: Escherichia coli; assay: Antibacterial activity against fluoroquinolone resistant Escherichia coli isolate 90789 harboring beta-lactamase KPC-3/TEM-1; format: functional
[9] = tested on: Pseudomonas aeruginosa; assay: Antibacterial activity against pandrug-resistant Pseudomonas aeruginosa isolate 91433; format: functional
[10] = tested on: Pseudomonas aeruginosa; assay: Ratio of MIC for Pseudomonas aeruginosa PAO1 after 25 serial passages to MIC for Pseudomonas aeruginosa PAO1 prior to 25 serial passages; format: functional
In short: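 P. aeruginosa PAO1 exposed to sub-inhibitory (0.5 x MIC) drug over successive subcultures as a resistance-selection procedure. MIC compared after versus before passaging.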

[11] = tested on: Pseudomonas aeruginosa; assay: Antimotility activity against Pseudomonas aeruginosa PAO1 assessed as reduction in flagellum-dependent swimming motility after 20 hrs; format: functional
In short: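 Swim plates (0.3% agar, dried and set for 60 min) were inoculated with PAO1 at OD600 1.0, with or without 0.25 µg/mL test agent. Plates were imaged after 20 h at 37 °C.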

[12] = tested on: Escherichia coli; assay: Antibacterial activity against fluoroquinolone resistant Escherichia coli isolate 80960 harboring beta-lactamase CTX-M-15/TEM-1; format: functional
[13] = tested on: Pseudomonas aeruginosa; assay: Antibacterial activity against extremely drug-resistant Pseudomonas aeruginosa isolate 104354 infected in Galleria mellonella assessed as larvae survival at 50 mg/kg administered as single dose measured after 24 hrs (reference value: 27 %); format: functional; conditions: isolate 104354, 24 h
In short: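 Galleria mellonella larvae were infected with 10^6 CFU of XDR P. aeruginosa #104354, resistant to all antipseudomonal classes except colistin. A single injected drug dose was given 2 h post-infection: 50 mg/kg with survival read at 24 h, or 75 mg/kg with survival read at 96 h. Controls were infected untreated larvae and PBS-injected larvae. Two independent experiments of 15 larvae each (n = 30).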

[14] = tested on: Acinetobacter baumannii; assay: Antibacterial activity against fluoroquinolone resistant Acinetobacter baumannii isolate ABO28; format: functional
[15] = tested on: Escherichia coli; assay: Antibacterial activity against fluoroquinolone resistant Escherichia coli isolate N-10-1631 harboring beta-lactamase CTX-M-15/OXA-1; format: functional
[16] = Toxicity in Galleria mellonella upto 96 hrs
In short: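 Tolerability test in Galleria mellonella larvae, injected with doses up to a maximum of 600 mg/kg.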

[17] = tested on: Pseudomonas aeruginosa; assay: Antibacterial activity against Pseudomonas aeruginosa PAO1 assessed as fractional inhibitory concentration index after 18 hrs in presence of erythromycin by checkerboard method; format: functional; in short: as §1
[18] = tested on: Escherichia coli; assay: Antibacterial activity against fluoroquinolone resistant Escherichia coli isolate 92969 harboring beta-lactamase CTX-M-15/OXA-1; format: functional
[19] = tested on: Klebsiella pneumoniae; assay: Antibacterial activity against Klebsiella pneumoniae ATCC 13883 after 24 hrs by microtitre broth dilution method; format: functional; conditions: ATCC 13883, 24 h
[20] = tested on: Pseudomonas aeruginosa; assay: Induction of outer membrane permeabilization in Pseudomonas aeruginosa PAO1 assessed as accumulation of propidium iodide at 8 ug/ml after 3 to 4 hrs by fluorescence microscopy; format: functional
In short: (§2)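 PAO1 cells were treated with 8 µg/mL for 3 h at 37 °C, then stained with the membrane-impermeable nucleic-acid dye propidium iodide. Fluorescence microscopy and DIC imaging were compared against untreated cells.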

[21] = tested on: Pseudomonas aeruginosa; assay: Potentiation of ciprofloxacin induced antibacterial activity against multidrug/extremely drug-resistant Pseudomonas aeruginosa isolate PA259-96918 assessed as ciprofloxacin MIC at <= […] ug/ml (reference value: […] ug/ml); format: functional
[22] = tested on: Pseudomonas aeruginosa; assay: Antibacterial activity against multidrug/extremely drug-resistant/colistin-susceptible Pseudomonas aeruginosa isolate 100036; format: functional
[23] = tested on: Pseudomonas aeruginosa; assay: Antibacterial activity against Pseudomonas aeruginosa PAO1 assessed as fractional inhibitory concentration index after 18 hrs in presence of moxifloxacin by checkerboard method; format: functional; in short: as §1
[24] = tested on: Pseudomonas aeruginosa; assay: Antibacterial activity against multidrug/extremely drug-resistant/pandrug-resistant Pseudomonas aeruginosa isolate PA259-96918 in presence of <= 4 ug/ml of moxifloxacin (reference value: 2 ug/ml); format: functional
[25] = tested on: Pseudomonas aeruginosa; assay: Antibacterial activity against multidrug-resistant/tobramycin-susceptible Pseudomonas aeruginosa isolate 83182; format: functional
[26] = tested on: Pseudomonas aeruginosa; assay: Induction of inner membrane permeabilization in Pseudomonas aeruginosa PAO1 assessed as accumulation of propidium iodide at 8 ug/ml after 3 to 4 hrs by fluorescence microscopy; format: functional; in short: as §2
[27] = Cytotoxicity against human JIMT1 cells assessed as reduction in cell viability after 48 hrs by MTS assay; format: toxicity, cell-based, JIMT-1
[28] = Cytotoxicity against human DU145 cells assessed as reduction in cell viability after 48 hrs by MTS assay; format: toxicity, cell-based, DU-145
[29] = tested on: Pseudomonas aeruginosa; assay: Antibacterial activity against Pseudomonas aeruginosa PAO1 assessed as fractional inhibitory concentration index after 18 hrs in presence of trimethoprim by checkerboard method; format: functional; in short: as §1
[30] = tested on: Pseudomonas aeruginosa; assay: Potentiation of ciprofloxacin induced antibacterial activity against pandrug-resistant Pseudomonas aeruginosa isolate 101243 assessed as ciprofloxacin MIC at <= […] ug/ml (reference value: 2 ug/ml); format: functional
[31] = tested on: Pseudomonas aeruginosa; assay: Antibacterial activity against pandrug-resistant Pseudomonas aeruginosa isolate 91433 in presence of <= 4 ug/ml of moxifloxacin (reference value: 8 ug/ml); format: functional
[32] = tested on: Pseudomonas aeruginosa; assay: Antimicrobial activity against Pseudomonas aeruginosa PAO1 assessed as cell membrane blebbing at 8 ug/ml after 3 to 4 hrs by uranyl acetate staining based transmission electron microscopy; format: functional
In short: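 PAO1 in Mueller-Hinton broth was exposed to 8 µg/mL at 37 °C (3 h in the legend, 4 h in the text). Untreated cells were the reference. Morphology was imaged by transmission electron microscopy at 75 kV.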

[33] = tested on: Pseudomonas aeruginosa; assay: Antibacterial activity against pandrug-resistant Pseudomonas aeruginosa isolate 101243 in presence of <= 4 ug/ml of moxifloxacin (reference value: 8 ug/ml); format: functional
[34] = tested on: Staphylococcus epidermidis; assay: Antibacterial activity against methicillin-resistant Staphylococcus epidermidis isolate CAN-ICU 61589 after 24 hrs by microtitre broth dilution method; format: functional; conditions: isolate CAN-ICU 61589, 24 h
[35] = tested on: Pseudomonas aeruginosa; assay: Antibacterial activity against Pseudomonas aeruginosa PAO1; format: functional
[36] = tested on: Pseudomonas aeruginosa; assay: Antibacterial activity against multidrug/extremely drug-resistant Pseudomonas aeruginosa isolate PA262-101856 in presence of <= 4 ug/ml of ciprofloxacin (reference value: 4 ug/ml); format: functional

In the case of `COc1c(N2C[C@@H]3CCCN(CCCCCCCCCCCCO[C@@H]4[C@@H](O[C@H]5O[C@H](CO)[C@@H](O)[C@H](N)[C@H]5O)[C@H](N)C[C@H](N)[C@H]4O[C@H]4O[C@H](CN)[C@@H](O)C[C@H]4N)[C@@H]3C2)c(F)cc2c(=O)c(C(=O)O)cn(C3CC3)c12.Cl.Cl.Cl.Cl.Cl`, the MIC [1] is reported as less than 1 µg/mL, the “fractional inhibitory concentration index (FICI)” value [2] is reported as 0.26 and the MIC [3] is reported as less than 1 µg/mL. It also gave an MIC [4] of 8 µg/mL, an MIC [5] of 4 µg/mL and an MIC [6] of 1 µg/mL. It also gave an MIC [7] of 4 µg/mL, an MIC [8] of no less than 64 µg/mL and an MIC [9] of 8 µg/mL. The Ratio [10] was 2, the Activity [11] was “Dose-dependent effect” and the MIC [12] was no less than 64 µg/mL. It also gave a survival at 50 mg/kg [13] of 100%, an MIC [14] of 8 to 64 µg/mL and an MIC [15] of no less than 64 µg/mL. For the same compound, the MTD at 96 h [16] was 600 mg/kg, the “fractional inhibitory concentration index (FICI)” value [17] was 0.26 and the MIC [18] was no less than 64 µg/mL. For the same compound, the MIC [19] was 1 µg/mL, the Activity [20] was “Active” and the MIC [21] was less than 1 µg/mL. The MIC [22] was 8 µg/mL, the “fractional inhibitory concentration index (FICI)” value [23] was 0.18 and the MIC [24] was less than 1 µg/mL. The MIC [25] was 8 µg/mL, the Activity [26] was “Active” and the CC50 at 48 h [27] was greater than 30 µM. The CC50 at 48 h [28] was greater than 30 µM, the “fractional inhibitory concentration index (FICI)” value [29] was 0.25 and the MIC [30] was 0.06 µg/mL. For the same compound, the MIC [31] was less than 1 µg/mL, the Activity [32] was “Active” and the MIC [33] was less than 1 µg/mL. It also gave an MIC [34] of 16 µg/mL, an MIC [35] of 4 µg/mL and an MIC [36] of less than 0.5 µg/mL.
